From PubChem
In the library only some 0.72% were active in any assay of this set; here they are far more common.
bIAP inhibitor: intestinal alkaline phosphatase (bovine) inhibition | AID 1019 | inhibition, % at 20 µM | purified bovine IAP, CDP-star luminescence, 30 min | 190,000 tested, under 10 active;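 active = over 50% inhibition of intestinal alkaline phosphatase at 20 µM in the single-dose screen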
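test system = bovine IAP enzyme | medium = DEA buffer 100 mM, pH 9.8, with MgCl2 1.0 mM, ZnCl2 0.02 mM | detection = luminescence | dosing = single compound dose of 20 µM, 2% DMSO final | incubation = 30 min reaction at room temperature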
mIAP inh: blocks mouse intestinal alkaline phosphatase; 330,000 compounds, 0.2% hits; inhibition, % at 10 µM; AID 2806; purified mouse IAP, CDP-Star luminescence, 30 min;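 active = inhibition of at least 40% at 10 µM in the primary screen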;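 note: plate controls were DMSO with enzyme for no effect and no enzyme wells for full effect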
hIAP block: human IAP inhibition; P09923; purified IAP, CDP-Star luminescence, 30 min; inhibition, % at 10 µM; 330,000 compounds, 0.12% hits;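 active = inhibition reaching a set limit with compound at 10 µM in the primary screen, cut at about 35% in these data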;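 note: plate controls were DMSO wells with enzyme for no effect and no-enzyme buffer wells for full effect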
Target sequence (P09923 whole entry, looked up): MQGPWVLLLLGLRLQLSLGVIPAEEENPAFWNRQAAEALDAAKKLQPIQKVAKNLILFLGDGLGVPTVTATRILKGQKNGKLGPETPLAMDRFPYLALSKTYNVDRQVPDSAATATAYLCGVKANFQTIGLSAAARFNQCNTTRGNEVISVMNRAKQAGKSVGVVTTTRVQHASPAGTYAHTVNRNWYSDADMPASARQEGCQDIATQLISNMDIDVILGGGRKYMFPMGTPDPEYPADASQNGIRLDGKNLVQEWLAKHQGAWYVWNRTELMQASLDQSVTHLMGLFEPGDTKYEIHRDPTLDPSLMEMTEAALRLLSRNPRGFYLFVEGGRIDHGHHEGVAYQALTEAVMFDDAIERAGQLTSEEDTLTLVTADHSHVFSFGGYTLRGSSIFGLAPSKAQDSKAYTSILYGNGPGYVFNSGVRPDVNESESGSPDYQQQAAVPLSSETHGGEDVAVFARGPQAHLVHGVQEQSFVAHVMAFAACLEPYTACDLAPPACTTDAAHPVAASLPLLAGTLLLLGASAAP
bIAP activator: increases bovine intestinal alkaline phosphatase activity. purified bovine IAP, CDP-star luminescence, 30 min; active compounds read high; fold of DMSO-control signal, blank-subtracted. activation factor at 20 µM. 200,000 compounds, 0.17% hits. AID 1016;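 active = activation factor of 2 or more at 20 µM, a signal rise over negative controls twice the positive control's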
hIAP act: increases human intestinal alkaline phosphatase activity; 330,000 compounds, 0.16% hits; activation factor at 10 µM; AID 2524; P09923; purified human IAP, CDP-Star luminescence, 30 min; active compounds read high; 1 = vehicle-only enzyme, 0 = enzyme-free background;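 active = activation factor of the enzyme at least 2-fold when tested at 20 µM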
mIAP act: increases mouse intestinal alkaline phosphatase activity | muIAP, CDP-Star luminescence, 30 min; active compounds read high; 1 = vehicle-only enzyme signal, 0 = enzyme-free wells | activation factor at 10 µM | 330,000 compounds, 0.24% hits;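 active = activation factor of at least 2 at 20 µM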
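Assay system: mouse IAP enzyme / Compound: DMSO-dissolved test compounds / Timing: 30 min, room temperature / Measured by: luminescence from enzymatic CDP-Star hydrolysis / Control set: DMSO-only wells, enzyme-free buffer wells as negative control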
* = called active by the depositor; i = inactive; · = no result given.

SMILES | bIAP inhibitor | mIAP inh | hIAP block | bIAP activator | hIAP act | mIAP act
COC(=O)c1ccc(NC(=S)NC2CCc3ccccc32)cc1 (stereo unspecified) | -1 | -190 | -4 | 1 | 1 | 2.9*
Cc1ccc(C(=O)N/C(=C/c2ccc(Cl)cc2)C(=O)Nc2cccc(C(=O)O)c2)cc1 | -119 | -8 | 21 | 2.2* | 0.79 | 1.1
C/C(CC(=O)NCc1ccco1)=N\NC(=O)c1ccc([N+](=O)[O-])cc1Cl | · | 6 | 13 | · | 0.87 | 0.94
COc1ccccc1NC(=S)NCc1ccc(Cl)cc1 | · | -14 | 15 | · | 0.85 | 1.1
CCn1c(C)nc2cc(C(=O)NNC(=O)CN(C)S(=O)(=O)c3ccc(NC(C)=O)cc3)ccc21 | · | 5 | -12 | · | 1.1 | 0.95
CCC1=NN2C(=N)/C(=C/c3c(C)nn(-c4ccccc4)c3Cl)C(=O)N=C2S1 | 5 | -8 | -6 | 0.9 | 1.1 | 1.1
FC(F)Sc1ccc(NC(=S)NCc2ccccc2)cc1 | 8 | -106 | 0 | 0.9 | 1 | 2.1*
O=C(Cc1cccc(F)c1F)NC1CCCN(Cc2ccc(Cl)cc2)C1 (stereo unspecified) | · | 0 | 12 | · | 0.88 | 1
COc1ccccc1N1CCN(S(=O)(=O)c2c(C(=O)N3CCOCC3)c(C)n(C)c2C)CC1 | · | 7 | -22 | · | 1.2 | 0.93
O=C(Cn1c(CSc2ccccc2)nc2ccccc21)Nc1ccccc1 | -8 | · | · | 1.1 | · | ·
CC(C)CCNC(=S)Nc1ccc(Br)cc1 | -4 | -124 | -17 | 1 | 1.2 | 2.2*
Cc1ccccc1CSCC(=O)NCc1ccco1 | -124 | -1 | 6 | 2.2* | 0.94 | 1
Cc1cc(SCC(=O)N/N=C/c2ccc(O)c(O)c2)c(C)cc1Br | 14 | 16 | -15 | 0.9 | 1.1 | 0.84
Cc1cc(C)cc(NC(=S)NC2CC3CCCC(C2)N3CC(C)C)c1 (stereo unspecified) | 15 | -38 | -11 | 0.9 | 1.1 | 1.4
O=c1ccc(S(=O)(=O)N2CCCC2)cn1Cc1ccc(Cl)cc1Cl | · | 12 | 12 | · | 0.88 | 0.88
C=C(C)[C@@H]1CC[C@]2(C(=O)O)CC[C@]3(C)C(CCC4[C@@]5(C)CC[C@H](O)C(C)(C)C5CC[C@]43C)C12 (stereo partly specified) | · | 47* | -28 | · | 1.3 | 0.53
Cc1nn(Cc2ccc(Cl)cc2Cl)c(C)c1NC(=O)NC12CC3CC(CC(C3)C1)C2 | -34 | -112 | 12 | 1.3 | 0.88 | 2.1*
CC(O)CNc1nc2ccccc2n1-c1ncnc2sc3c(c12)CCC3 (stereo unspecified) | -105 | -44 | -8 | 2.1* | 1.1 | 1.4
CC1CCCCN1C(=O)COC(=O)c1cc(Cl)c2c(c1)OCO2 (stereo unspecified) | · | 6 | 8 | · | 0.92 | 0.94
Cc1cccc(C(=O)N/N=C/c2ccc[nH]2)c1 | 2 | 40* | 5 | 1 | 0.95 | 0.6
Cc1ccc(SCc2nc3ccccc3n2CC(=O)Nc2ccccc2)cc1 | 0 | -136 | -3 | 1 | 1 | 2.4*
COc1ccc(S(=O)(=O)N2CCCC(C(=O)Nc3cccc(C(C)=O)c3)C2)cc1 (stereo unspecified) | -148 | 0 | -14 | 2.5* | 1.1 | 0.99
CCc1cccc(NC(=O)C2CCN(S(=O)(=O)c3ccc4c(c3)CC(C)N4C(C)=O)CC2)c1 (stereo unspecified) | · | -115 | 4 | · | 0.96 | 2.2*
COc1ccccc1C(=O)N1CCN(Cc2cccnc2)CC1 | · | 1 | -32 | · | 1.3 | 0.99
CCCC(=O)NC(=S)Nc1ccc(S(=O)(=O)N2CCc3ccccc32)cc1 | · | 11 | 7 | · | 0.93 | 0.89
SMILES | bIAP inhibitor | mIAP inh | hIAP block | bIAP activator | hIAP act | mIAP act
CCOC(=O)C1=C(C)N=c2s/c(=C\c3ccc(O)c([N+](=O)[O-])c3)c(=O)n2C1c1ccccc1OC (stereo unspecified) | · | 27 | 24 | · | 0.76 | 0.73
COc1cccc(-c2nn(-c3ccccc3)cc2C(=O)OCC(=O)Nc2ncc(Cl)cc2Cl)c1 | -97 | 11 | 13 | 2* | 0.87 | 0.89
N#CCC(=O)Nc1ccc(C(=O)OCC(=O)c2ccc3c(c2)NC(=O)CO3)cc1 | · | 10 | 10 | · | 0.9 | 0.9
O=C(CNc1cccc(Cl)c1)NNC(=S)NCc1ccccc1 | 0 | 6 | -67 | 1 | 1.7 | 0.94
Cc1cc(C)nc(/N=C(\N)Nc2ccc(OCc3ccccc3)cc2)n1 | i | -70 | -108 | 6.2* | 2.1* | 1.7
COc1ccc(C=NNc2ccc([N+](=O)[O-])cc2S(=O)(=O)Nc2ccccc2C(=O)O)cc1OC | · | 42* | 9 | · | 0.91 | 0.58
O=C(NN1C(=O)/C(=C/c2cccc(O)c2)SC1=S)c1ccccc1O | · | 38 | -63 | · | 1.6 | 0.62
S=C(Nc1cc(Cl)cc(Cl)c1)NC1CCN(Cc2ccccc2)CC1 | · | -221 | 8 | · | 0.92 | 3.2*
Cc1ccc(C)c(CN2CCC(CNC(=O)CCc3nnc4ccc(N5CCCCC5)nn34)CC2)c1 | · | 0 | 5 | · | 0.95 | 1
O=C(Cc1ccccc1Cl)Nc1cccc(S(=O)(=O)N2CCCCCC2)c1 | · | -113 | -7 | · | 1.1 | 2.1*
Clc1cccc(Cl)c1CSc1nnc(-c2ccncc2)s1 | · | 2 | -106 | · | 2.1* | 0.98
O=C(N/N=C/c1cccs1)c1[nH]ncc1Br | · | 4 | -29 | · | 1.3 | 0.96
O=C(O)c1ccc(N=Nc2c(O)[nH]c3ccc(Br)cc23)cc1 | · | 11 | 9 | · | 0.91 | 0.89
CCOc1ccc(NC(=S)N(CCOC)C2CCN(C(C)C)CC2)cc1 | · | 0 | -13 | · | 1.1 | 1
O=C(C[n+]1ccc(-c2nnc3n2CCC3)cc1)c1ccc(Cl)cc1 | 12 | 19 | 10 | 0.9 | 0.9 | 0.81
NS(=O)(=O)c1ccc(N2N=C(c3ccccc3)CC2c2ccccc2)cc1 (stereo unspecified) | 12 | -105 | -37 | 0.9 | 1.4 | 2.1*
CC1CCN(S(=O)(=O)c2ccc3c(c2)CCN3C(=O)C2CCC2)CC1 | · | 2 | 18 | · | 0.82 | 0.98
CCc1ccc(OCC(=O)N/N=C(\C)c2ccc(-n3ccnc3)cc2)cc1 | -100 | 7 | -14 | 2* | 1.1 | 0.93
S=C(Nc1ccc(Cl)c(Cl)c1)NC1CCCCC1 | 11 | -220 | 0 | 0.9 | 0.99 | 3.2*
Cc1ccc(S(=O)(=O)N2CCN(CC(=O)NC3CCCc4ccccc43)CC2)c(C)c1 (stereo unspecified) | i | -27 | -3 | 56* | 1 | 1.3
C=CCc1ccc(OC)c(OC)c1 | · | 15 | 3 | · | 0.97 | 0.85
NS(=O)(=O)c1ccc2c(c1)C1C=CCC1C(C1CC=CCC1)N2 (stereo unspecified) | 21 | 56* | -3 | 0.8 | 1 | 0.44
COc1ccc(Cl)cc1NC(=S)NCCSc1ccc(C)cc1 | 21 | -160 | -28 | 0.8 | 1.3 | 2.6*
Cc1ccc(NC(=O)COc2ccccc2CNC(C)(C)CC(C)(C)C)cc1 | i | -58 | 11 | 30* | 0.89 | 1.6
